Screening results (PubChem BioAssay)
A3G deaminase = blocks human APOBEC3G single-stranded DNA deamination | Q9HC16 | 330,000 tested, 0.28% active | inhibition, % at 20 µM | AID 493012 | recombinant A3G, ssDNA deamination FAM/TAMRA fluorescence;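 active = inhibition of at least 40% at 20 µM, with no more than 30% in the related APOBEC3A deaminase screen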;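 also: plate controls were DMSO wells with A3G for no effect and wells lacking A3G enzyme for full effect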
APOBEC3A inh = blocks human APOBEC3A ssDNA deamination. recombinant A3A, FAM/TAMRA ssDNA deamination fluorescence. inhibition, % at 20 µM. 330,000 tested, 0.41% active. AID 493011;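 active = at least 40% inhibition at 20 µM here, with at most 30% in a related deaminase screen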;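 also: plate controls were A3A with DMSO for no effect and wells lacking A3A enzyme for full effect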
Target sequence (P31941 whole entry, looked up): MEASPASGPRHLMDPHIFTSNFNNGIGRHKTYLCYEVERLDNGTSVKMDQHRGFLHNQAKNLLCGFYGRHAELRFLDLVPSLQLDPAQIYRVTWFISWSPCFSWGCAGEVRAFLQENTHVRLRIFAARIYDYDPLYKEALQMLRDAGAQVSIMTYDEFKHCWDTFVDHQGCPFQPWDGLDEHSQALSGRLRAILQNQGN
PRMT1 inh = PRMT1 (human) inhibition, primary screen; Q99873; recombinant PRMT1, activity-based probe fluorescence polarization; inhibition, % at 2.79 µM; 370,000 tested, 1.3% active; AID 652257;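 active = inhibition above about 21% made by adding two undisclosed values, limit read from the data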
Target sequence (Q99873 whole entry, looked up): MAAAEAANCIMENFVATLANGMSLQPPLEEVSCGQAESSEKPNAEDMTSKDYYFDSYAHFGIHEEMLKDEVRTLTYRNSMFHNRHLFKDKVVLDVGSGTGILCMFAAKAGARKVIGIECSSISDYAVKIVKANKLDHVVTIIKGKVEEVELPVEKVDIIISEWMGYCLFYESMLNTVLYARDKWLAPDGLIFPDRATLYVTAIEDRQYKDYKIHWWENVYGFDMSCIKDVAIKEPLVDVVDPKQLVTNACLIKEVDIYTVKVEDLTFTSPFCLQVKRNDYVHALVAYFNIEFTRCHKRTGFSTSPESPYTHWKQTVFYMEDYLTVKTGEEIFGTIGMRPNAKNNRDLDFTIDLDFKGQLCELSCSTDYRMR
NS3 helicase inh = blocks Hepatitis C virus NS3 helicase unwinding; 290,000 tested, 0.56% active; inhibition, % at 10.9 µM; AID 1800; NS3 helicase DNA unwinding, Cy5 molecular beacon fluorescence;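 active = inhibition above the mean of all tested compounds plus 3 SD, set per campaign, cut at about 35% in these data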;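 also: 0% = DMSO wells and 100% = thioflavine S control wells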
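Assay system: hepatitis C virus NS3 helicase domain fragment enzyme. Also added: annealed dual-labelled DNA beacon duplex, ATP-started. Timing: 1 h reaction at 25 °C, ATP-initiated. Technique: Cy5 fluorescence at 0 and 60 min, beacon hairpin quenching. Evaluation: % inhibition of unwinding. Replication: one well per compound.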
core dimer inh = HCV core protein dimerization inhibition; TR-FRET GST/Flag-core106 dimerization, 1536-well; inhibition, % at 5 µM; 300,000 tested, 0.33% active; AID 1899;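 active = inhibition above the mean of all tested compounds plus 3 SD, set per screening campaign, cut at about 45% in these data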
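Material: Tagged HCV core106 pair (GST and Flag) | Amount: GST-core106 13.5 nM, Flag-core106 17 nM | Medium: KF-containing HEPES buffer, pH 7.45, DTT, CHAPS, BSA | Reagent: Eu donor and XL665 acceptor anti-tag antibodies | Schedule: 4 h at 22.5 °C | Technique: Time-resolved FRET, ex 340 nm, em 617 and 671 nm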
ABHD5-PLIN5 inh = blocks binding of human ABHD5 to perilipin-5; Q00G26+Q8WTS1; inhibition, % at 4 µM; 360,000 tested, 0.78% active; Split G. princeps luciferase complementation, luminescence, 4 h;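 active = inhibition above the mean inhibition across every tested compound plus 3 SD, cut at about 22% in these data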;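 also: 0% = DMSO only wells and the 100% control is not disclosed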
ABHD5-PLIN5 conf = ABHD5-PLIN5 interaction inhibition, confirmed; shares compounds with ABHD5-PLIN5 inh; biochemical ABHD5-PLIN5 interaction, luminescence; inhibition, % at 4 µM; 2,200 tested, 67% active; AID 651612; in the data active = inhibition above about 23%;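 also: 0% = DMSO vehicle wells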
HNF4 counter = HNF4 split-luciferase signal hit, counter-screen | shares compounds with ABHD5-PLIN5 inh | AID 651674 | HNF4 dimerization, luminescence, biochemical | 2,200 tested, 77% active | inhibition, % at 4 µM;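 active = mean inhibition across replicate wells exceeding the computed hit threshold, cut at about 13% in these data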;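 also: light from luciferase halves that rejoin when HNF4 fusion proteins dimerize; 0% = DMSO only wells and the 100% control is not given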
PRMT1 confirm = PRMT1 (human) inhibition, FP confirmation. shares compounds with PRMT1 inh. recombinant His-PRMT1, activity-based probe fluorescence polarization. inhibition, % at 2.79 µM. 3,300 tested, 42% active. AID 687036;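 active = mean inhibition across replicates above the hit cutoff derived for the earlier primary screen, cut at about 22% in these data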
* = called active by the depositor; / = no result given. Most compounds without a hit are left out; they make up all but 2.9% or so of the library.

SMILES | A3G deaminase | APOBEC3A inh | PRMT1 inh | NS3 helicase inh | core dimer inh | ABHD5-PLIN5 inh | ABHD5-PLIN5 conf | HNF4 counter | PRMT1 confirm
O=C(/C=C/c1cn(-c2ccccc2)nc1-c1cccs1)NCCN1CCOCC1 | -4 | 2 | 9 | -40 | -4 | 32* | 11 | 6 | /
c1ccc2sc(-c3csc4c3CCNC4)nc2c1 | / | / | 1 | / | / | / | / | / | /
CCOC(=O)CNc1nnc(SCC(=O)OCC)[nH]c1=O | -4 | -4 | 59* | 7 | -6 | 26* | 41* | 83* | 54*
Cc1ccc(-n2c(N)c(C(=O)N3CCCCC3)sc2=S)cc1 | 37 | -2 | 5 | 2 | -1 | 0 | / | / | /
CCCCN(C(=O)c1c(CC)noc1C)c1c(N)n(CC(C)C)c(=O)[nH]c1=O | -4 | -3 | 1 | / | / | 10 | / | / | /
CNc1ccccc(C(=O)/C=C/c2ccccc2OC)c1=O | 2 | 4 | 35* | 34 | 18 | 32* | 69* | 48* | 39*
CCCCN1CC(N2CCN(C)CC2)CS1(=O)=O (centres undefined) | / | / | -3 | / | / | -10 | / | / | /
COC(=O)C(CC(=O)c1ccc(Br)cc1)n1nc(C)cc1C (centres undefined) | 0 | -5 | 77* | 12 | -9 | 37* | 11 | 52* | 7
CCOc1cc(/C=C2\C(=O)N(Cc3ccc(C)cc3)C(C)=C2C(=O)OC)ccc1O | 7 | -4 | 41* | 24 | 16 | 23* | 50* | 39* | 6
COC(=O)c1ccc2c(c1)nc(C)n2CCO | -4 | -4 | -1 | 1 | 5 | 3 | / | / | /
COc1cc(-c2cc(C(=O)Nc3cccc(S(=O)(=O)N(C)C)c3)c3ccccc3n2)cc(OC)c1OC | -2 | 0 | -3 | -13 | 0 | -1 | / | / | /
COc1ccccc1CCC(=O)OCC(=O)Nc1cc(C)nn1-c1ccccc1 | -8 | -2 | 1 | / | -2 | 6 | / | / | /
C=C1C(=O)C23C(O)C1CCC2C12COC3(O)C(O)C1C(C)(C)CCC2O (centres undefined) | / | / | 29* | / | / | 96* | 88* | 106* | 41*
O=C1C=CC(=O)N1c1ccc2c(c1)Cc1cc(F)ccc1-2 | / | / | 87* | / | / | 26* | 42* | 71* | 83*
CC(=O)Nc1ccc2c(c1)Cc1cc(N3C(=O)C=CC3=O)ccc1-2 | / | / | 91* | / | / | 35* | 45* | 104* | 95*
O=C(CC[C@H]1O[C@@H](n2ccc(=O)[nH]c2=O)[C@H](O)[C@@H]1O)NCC1CCCO1 (some centres undefined) | / | / | -3 | / | / | -5 | / | / | /
O=C(O)c1cc(N2C(=O)C=CC2=O)cc(N2C(=O)C=CC2=O)c1 | / | / | 75* | / | / | 24* | 80* | 109* | 97*
COc1ccc(-c2nc3ncccc3o2)cc1NC(=O)c1ccco1 | -11 | -3 | 1 | 2 | -7 | -3 | / | / | /
O=c1c2cc(N3CCOCC3)ccc2[nH]c(=S)n1Cc1ccco1 | 30 | 14 | 32* | / | 9 | 25* | 43* | 77* | 65*
CC[C@@H](CCCc1ccc(OC)cc1)CCC(=O)N(c1ccccc1)c1ccccc1 | / | / | 3 | / | / | / | / | / | /
O=C(O)CCc1ccc(-c2ccc(Br)cc2)o1 | -5 | 1 | 62* | 20 | 13 | 29* | 24* | 71* | 62*
CCOc1cc(C(c2c(O)nc(SC)[nH]c2=O)c2c(O)nc(SC)[nH]c2=O)ccc1O | -4 | 3 | 49* | / | 2 | 32* | 89* | 77* | 41*
COc1ccc(C(=O)COc2ccc(C(C)=O)cc2OC)cc1OC | / | / | 3 | / | / | 4 | / | / | /
O=C1N(Cc2ccccc2)CC2(Br)COCOC12O (centres undefined) | / | / | 90* | / | / | 39* | 93* | 102* | 91*
CCOC(=O)C1=CC[C@@H](c2ccccc2)N(S(=O)(=O)c2ccc(C)cc2)[C@H]1C#N | / | / | 27* | / | / | 58* | 30* | 65* | 22*
SMILES | A3G deaminase | APOBEC3A inh | PRMT1 inh | NS3 helicase inh | core dimer inh | ABHD5-PLIN5 inh | ABHD5-PLIN5 conf | HNF4 counter | PRMT1 confirm
CCCCCCCCN1C(=O)[C@H](CC(=O)N2CCN(C(=O)OCC)CC2)C[C@@]2(C(=O)OC)CCCCC=C12 | / | / | 0 | / | / | 5 | / | / | /
CN(C)CC1CC/C(=C\c2ccc(O)cc2)C1=O (centres undefined) | / | / | 53* | / | / | 92* | 93* | 107* | 45*
N#Cc1cccc(NC(=O)c2cc(C3CCCCN3C(=O)c3cccs3)on2)c1 (centres undefined) | / | / | 0 | / | / | 0 | / | / | /
Cc1ccc(C2CC(c3ccccc3)=NN2C(=S)Nc2ccccc2)o1 (centres undefined) | 11 | -2 | 51* | 9 | -4 | 42* | 5 | 3 | 0
COc1ccc(S(=O)(=O)N(C(=O)C(C)C)c2ccc3oc(=O)sc3c2)cc1 | -8 | -2 | 68* | 11 | -4 | 32* | -71 | 39* | 39*
COc1ccc(CCNC(=O)c2cccc(S(=O)(=O)N3CCOCC3)c2)cc1OC | -4 | 1 | 2 | / | / | 27* | 4 | 10 | /
COc1ccc(CN(C)C(=O)CCN=C2NS(=O)(=O)c3ccccc32)c(OC)c1 | -5 | 0 | -1 | / | / | -6 | / | / | /
CCCCCCCCNS(=O)(=O)CCNC1CC1 | / | / | -4 | / | / | -3 | / | / | /
O=C(C1=C(O)C(=O)N(CC2CCCO2)C1c1ccccc1)c1ccco1 (centres undefined) | -8 | -3 | 5 | 16 | 5 | -10 | / | / | /
Cc1ccc(-c2cc(-c3ccc(F)cc3)nc(N)c2C#N)o1 | -4 | 1 | 13 | 6 | 10 | 13 | / | / | /
CCOC(=O)c1nc(S(C)(=O)=O)ncc1Cl | -7 | -6 | 4 | -2 | -3 | 55* | 56* | 90* | /
O=C(NC1CCCCC1)C(c1cccc2ccccc12)n1c(=O)c(-c2ccco2)nc2ccccc21 (centres undefined) | / | / | 29* | / | / | 87* | 85* | 9 | 19
Cc1ccc(C(=O)/C=C/c2ccccc2[N+](=O)[O-])cc1 | -3 | -4 | -1 | -7 | 2 | 52* | 85* | 78* | /
Cc1cc(S(=O)(=O)c2ccc(Cl)cc2)nc(S(=O)(=O)c2ccc(Cl)cc2)c1C#N | / | / | 60* | / | / | 79* | 95* | 105* | 48*
